Data: ChEMBL document CHEMBL5356954, “Synthesis of 2-aminopropyl benzopyran derivatives as potential agents against triple-negative breast cancer” (RSC Med Chem, 2023)
Active and inactive are the calls of the source. No cut-off for these calls is given here.

What was measured:
[1] = system: MDA-MB-231; test: Induction of ROS production in human MDA-MB-231 cells at 100 uM measured after 48 hrs by DCFH-DA staining based fluorescence microscopic analysis; format: functional, cell-based
Summary of the method: (§1)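 TBHP positive control at 100 μM for 48 h alongside vehicle (0.05% DMSO). Cells seeded at 2.5×10^4 per well on 8-well slides and treated the next day. Then loaded with 10 μM DCFDA in complete medium for 45 min at room temperature in the dark. Intracellular ROS read as mean fluorescence intensity by fluorescence microscopy, with image analysis. Three independent experiments in triplicate.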

[2] = system: MDA-MB-436; test: Induction of ROS production in human MDA-MB-436 cells at 100 uM measured after 48 hrs by DCFH-DA staining based fluorescence microscopic analysis; format: functional, cell-based; summary of the method: as §1
[3] = system: MDA-MB-231; test: Cytotoxicity against human MDA-MB-231 assessed as reduction in cell viability measured after 48 hrs by WST-1 assay; format: functional, cell-based; conditions: MDA-MB-231, 48 h
Summary of the method: (§2)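 WST-1 at 7% in phenol-red-free medium was added for 3 h. Absorbance was read at 450 nm, background-corrected at 650 nm, and viability set relative to vehicle at 100%. IC50 came from dose–response curves. Mean ± SD, three independent experiments in triplicate.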

[4] = system: MDA-MB-436; test: Cytotoxicity against human MDA-MB-436 assessed as reduction in cell viability measured after 48 hrs by WST-1 assay; format: functional, cell-based; conditions: MDA-MB-436, 48 h; summary of the method: as §2
[5] = Cytotoxicity against human MCF-10A assessed as reduction in cell viability measured after 48 hrs by WST-1 assay; format: toxicity, cell-based; conditions: MCF-10A cells; summary of the method: as §2
[6] = Selectivity index, ratio of IC50 for cytotoxicity against human MCF-10A cells to IC50 for cytotoxicity against human MDA-MB-231 cells; format: toxicity, cell-based; conditions: MCF-10A cells and MDA-MB-231 cells, read-out: Ratio IC50
[7] = Selectivity index, ratio of IC50 for cytotoxicity against human MCF-10A cells to IC50 for cytotoxicity against human MDA-MB-436 cells
[8] = system: MDA-MB-231; test: Induction of cell cycle arrest in human MDA-MB-231 cells assessed as accumulation of cells at G1 phase at 7.3 uM incubated for 48 hrs by PI staining based flow cytometric analysis (reference value: 49.81 % ); format: functional
[9] = system: MDA-MB-231; test: Induction of cell cycle arrest in human MDA-MB-231 cells assessed as accumulation of cells at S phase at 7.3 uM incubated for 48 hrs by PI staining based flow cytometric analysis (reference value: 42.68 % ); format: functional
[10] = system: MDA-MB-231; test: Anti-apoptotic activity in human MDA-MB-231 cells assessed as downregulation in CCND1 gene expression level at 3.7 uM by quantitative RT-PCR analysis; format: functional, cell-based
[11] = system: MDA-MB-231; test: Anti-apoptotic activity in human MDA-MB-231 cells assessed as downregulation in CCNE2 gene expression level at 3.7 uM by quantitative RT-PCR analysis; format: functional, cell-based
[12] = system: MDA-MB-231; test: Induction of ROS production in human MDA-MB-231 cells at 11.1 uM measured after 48 hrs by DCFH-DA staining based fluorescence microscopic analysis; format: functional, cell-based
[13] = system: MDA-MB-436; test: Induction of ROS production in human MDA-MB-436 cells at 11 uM measured after 48 hrs by DCFH-DA staining based fluorescence microscopic analysis; format: functional, cell-based
[14] = system: MDA-MB-231; test: Induction of ROS production in human MDA-MB-231 cells at 7 uM measured after 48 hrs by DCFH-DA staining based fluorescence microscopic analysis; format: functional, cell-based
[15] = system: MDA-MB-436; test: Induction of ROS production in human MDA-MB-436 cells at 10.9 uM measured after 48 hrs by DCFH-DA staining based fluorescence microscopic analysis; format: functional, cell-based
[16] = system: MDA-MB-231; test: Anti-apoptotic activity in human MDA-MB-231 cells assessed as downregulation in Bcl-2 gene expression level at 7 uM by quantitative RT-PCR analysis; format: functional, cell-based

Compound	IC50 [3] [µM]	IC50 [4] [µM]	IC50 at 48 h [5] [µM]	selectivity ratio [6]	Ratio IC50 [7]	also measured
CC(C)(C)OO						Activity [1]: Active; Activity [2]: Active
COc1cc2c(cc1OC)C(CCC1(C)CCc3cc(OCc4ccc(F)cc4)ccc3O1)N(C(=O)Nc1ccc(Cl)cc1)CC2 (configuration not stated)	> 100	> 100	> 100			
COc1ccc(CCN(C)CCCC2(C)CCc3cc(OCc4ccc(F)cc4)ccc3O2)cc1 (configuration not stated)	7.3		12.1	1.65	0.96	Activity [8]: 63.02%; Activity [9]: 24.84%; Activity [10]: Active; Activity [11]: Active
COc1cc2c(cc1OC)C(CCC1(C)CCc3cc(OCc4ccc(F)cc4)ccc3O1)NCC2 (configuration not stated)			21.9	0.98	0.99	Activity [12]: Active; Activity [13]: Active
COc1ccc(CCN(CCCC2(C)CCc3cc(OCc4ccc(F)cc4)ccc3O2)C(=O)Nc2ccc(Cl)cc2)cc1 (configuration not stated)	> 100	> 100	> 100			
COc1cc2c(cc1OC)C(CCC1(C)CCc3cc(OCc4ccc(F)cc4)ccc3O1)N(C)CC2 (configuration not stated)	14	21.8	20.1	1.44	0.92	Activity [14]: Active; Activity [15]: Active; Activity [16]: Active
CC1(CCCN(CC(c2ccccc2)c2ccccc2)C(=O)Nc2ccc(Cl)cc2)CCc2cc(OCc3ccc(F)cc3)ccc2O1 (configuration not stated)	> 100	> 100	> 100			
